Reference: ChEMBL document CHEMBL1132310, “New 4-aminoquinoline Mannich base antimalarials. 1. Effect of an alkyl substituent in the 5'-position of the 4'-hydroxyanilino side chain” (J Med Chem, 1999)
pIC50: −log10 of the molar value.

Assays:
Plasmodium falciparum [1] = assay: In vitro inhibitory activity against chloroquine-sensitive Plasmodium falciparum HB3; type: functional, organism-based
How it was run: (§1)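 Parasites kept in continuous culture in human erythrocytes in RPMI 1640 with 25 mM HEPES, 32 mM NaHCO3 and 10% human serum, gassed 3% O2/4% CO2/93% N2. 48-h assay at 2% parasitemia, 0.5% hematocrit, triplicate. Drugs from DMSO stocks diluted in medium. [3H]hypoxanthine added at 24 h, harvested at 48 h and counted. IC50 by probit interpolation of log dose–response.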

Plasmodium falciparum [2] = assay: In vitro inhibitory activity against chloroquine-resistant Plasmodium falciparum K1; type: functional, organism-based; how it was run: as §1
[3] = Resistance factor by IC50(K1)/IC50(HB3); type: functional
How it was run: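 P. falciparum K1 (uncloned, CQ-resistant) and HB3 (sensitive), both from Thailand, were cultured in human erythrocytes in RPMI 1640/HEPES/NaHCO3 with 10% human serum under 3% O2/4% CO2. Assays ran 48 h at 2% parasitemia and 0.5% hematocrit, in triplicate, from DMSO stocks diluted in medium. [3H]hypoxanthine was added at 24 h. IC50 came from probit of the log dose-response curve. The factor is K1 IC50 divided by HB3 IC50.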

[4] = test system: Plasmodium berghei (NS strain); assay: In vivo inhibition of Plasmodium berghei infected male Swiss albino mice (Mus musculus) by intraperitoneal dose; conditions: ip
[5] = test system: Plasmodium berghei (NS strain); assay: In vivo inhibition of Plasmodium berghei infected male Swiss albino mice (Mus musculus) by oral dose

SMILES: CCC(C)c1cc(Nc2ccnc3cc(Cl)ccc23)cc(CNC(C)(C)C)c1O (centres undefined)
- pIC50 (Plasmodium falciparum [1]): 8.71
- pIC50 (Plasmodium falciparum [2]): 8.24
- Resistance factor [3]: 2.92

SMILES: Cc1cc(Nc2ccnc3cc(Cl)ccc23)cc(CNC(C)(C)C)c1O
- pIC50 (Plasmodium falciparum [1]): 8.52
- pIC50 (Plasmodium falciparum [2]): 7.95
- Resistance factor [3]: 3.76

SMILES: CC(C)(C)NCc1cc(Nc2ccnc3cc(Cl)ccc23)cc(C2CCCCC2)c1O
- pIC50 (Plasmodium falciparum [1]): 8.17
- pIC50 (Plasmodium falciparum [2]): 7.84
- Resistance factor [3]: 2.13

SMILES: CCc1cc(Nc2ccnc3cc(Cl)ccc23)cc(CNC(C)(C)C)c1O
- pIC50 (Plasmodium falciparum [1]): 8.53
- pIC50 (Plasmodium falciparum [2]): 8.10
- Resistance factor [3]: 2.65

SMILES: CCN(CC)CCCC(C)Nc1ccnc2cc(Cl)ccc12 (centres undefined)
- Resistance factor [3]: 9.57

SMILES: CCN(CC)Cc1cc(Nc2ccnc3cc(Cl)ccc23)ccc1O.Cl
- pIC50 (Plasmodium falciparum [1]): 8.61
- ED50 [4]: 3.3 mg/kg
- ED50 [5]: 1.92 mg/kg
- pIC50 (Plasmodium falciparum [2]): 7.88
- Resistance factor [3]: 5.35

SMILES: CCCc1cc(Nc2ccnc3cc(Cl)ccc23)cc(CNC(C)(C)C)c1O
- pIC50 (Plasmodium falciparum [1]): 9.01
- ED50 [4]: 0.8 mg/kg
- ED50 [5]: 0.56 mg/kg
- pIC50 (Plasmodium falciparum [2]): 8.74
- Resistance factor [3]: 1.86

SMILES: CC(C)(C)NCc1cc(Nc2ccnc3cc(Cl)ccc23)ccc1O [N-TERT-BUTYL-AMODIAQUINE]
- pIC50 (Plasmodium falciparum [1]): 8.83
- pIC50 (Plasmodium falciparum [2]): 8.46
- Resistance factor [3]: 2.33

SMILES: CC(C)c1cc(Nc2ccnc3cc(Cl)ccc23)cc(CNC(C)(C)C)c1O
- pIC50 (Plasmodium falciparum [1]): 8.91
- ED50 [4]: 0.78 mg/kg
- ED50 [5]: 0.38 mg/kg
- pIC50 (Plasmodium falciparum [2]): 8.73
- Resistance factor [3]: 1.5

SMILES: CC(C)(C)NCc1cc(Nc2ccnc3cc(Cl)ccc23)cc(C(C)(C)C)c1O
- pIC50 (Plasmodium falciparum [1]): 8.08
- pIC50 (Plasmodium falciparum [2]): 7.67
- Resistance factor [3]: 2.54
